From ChEMBL document CHEMBL3044632, “Synthesis, crystal structure, and biological activity of 4-methyl-1,2,3-thiadiazole-containing 1,2,4-triazolo[3,4-b][1,3,4]thiadiazoles” (J Agric Food Chem, 2010)

system: Thanatephorus cucumeris; assay: Fungicide activity against Thanatephorus cucumeris assessed as growth inhibition at 50 ug/mL at 24 to 26 degC measured after 2 days; assay type: functional; conditions: 48 h, read-out: GI

Going from `Cc1nnsc1C1=NNC2SC(c3ccccc3OC(F)(F)F)=NN12` (centres undefined) to `Cc1nnsc1C1=NNC2SC(c3ccc(F)cc3)=NN12` (centres undefined), the inhibition of growth at 50 µg/mL falls from 35.7% to 11.3%.

Compared with `COc1cccc(C2=NN3C(c4snnc4C)=NNC3S2)c1` (centres undefined), `Cc1nnsc1C1=NNC2SC(c3c(Cl)cccc3Cl)=NN12` (centres undefined) is lower in inhibition of growth at 50 µg/mL: 60.8% for the first, 42.3% for the second.

`CCc1cc(C2=NN3C(c4snnc4C)=NNC3S2)nn1C` (centres undefined) showed an inhibition of growth at 50 µg/mL of 30.4%.

system: Colletotrichum lagenaria; assay: Fungicide activity against Colletotrichum lagenaria assessed as growth inhibition at 50 ug/mL at 24 to 26 degC measured after 2 days; assay type: functional; conditions: 48 h, read-out: GI

Going from `Cc1nnsc1C1=NNC2SC(c3ccccc3OC(F)(F)F)=NN12` (centres undefined) to `Cc1nnsc1C1=NNC2SC(c3ccc(F)cc3)=NN12` (centres undefined), the inhibition of growth at 50 µg/mL falls from 45.5% to 10.3%.

Compared with `COc1cccc(C2=NN3C(c4snnc4C)=NNC3S2)c1` (centres undefined), `Cc1nnsc1C1=NNC2SC(c3c(Cl)cccc3Cl)=NN12` (centres undefined) is higher in inhibition of growth at 50 µg/mL: 0% for the first, 20.7% for the second.

With `CCc1cc(C2=NN3C(c4snnc4C)=NNC3S2)nn1C` (centres undefined) the inhibition of growth at 50 µg/mL was 0%.

system: Tobacco mosaic virus; assay: Antiviral activity against Tobacco mosaic virus (TMV) infected leaves assessed as viral inhibition at 50 ug/mL at 25 degC for 72 hr; assay type: functional; conditions: not given
Outline: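 Systemic acquired resistance induction was assayed in a tobacco–TMV system. The antivirus inhibition ratio was calculated from the average number of viral lesions on inoculated leaves, relative to the corresponding control.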

Going from `Cc1nnsc1C1=NNC2SC(c3ccccc3OC(F)(F)F)=NN12` (centres undefined) to `Cc1nnsc1C1=NNC2SC(c3ccc(F)cc3)=NN12` (centres undefined), the inhibition at 50 µg/mL falls from 25% to 0%.

Compared with `COc1cccc(C2=NN3C(c4snnc4C)=NNC3S2)c1` (centres undefined), `Cc1nnsc1C1=NNC2SC(c3c(Cl)cccc3Cl)=NN12` (centres undefined) is higher in inhibition at 50 µg/mL: 0% for the first, 12.5% for the second.

Compound `CCc1cc(C2=NN3C(c4snnc4C)=NNC3S2)nn1C` (centres undefined) has an inhibition at 50 µg/mL of 34.8%.

system: Botryosphaeria berengeriana; assay: Fungicide activity against Botryosphaeria berengeriana assessed as growth inhibition at 50 ug/mL at 24 to 26 degC measured after 2 days; assay type: functional; conditions: 48 h, read-out: GI

Compared with `Cc1nnsc1C1=NNC2SC(c3ccccc3OC(F)(F)F)=NN12` (centres undefined), `Cc1nnsc1C1=NNC2SC(c3ccc(F)cc3)=NN12` (centres undefined) is higher in inhibition of growth at 50 µg/mL: 15.4% for the first, 18.6% for the second.

Compared with `COc1cccc(C2=NN3C(c4snnc4C)=NNC3S2)c1` (centres undefined), `Cc1nnsc1C1=NNC2SC(c3c(Cl)cccc3Cl)=NN12` (centres undefined) is lower in inhibition of growth at 50 µg/mL: 45.2% for the first, 37.2% for the second.

`CCc1cc(C2=NN3C(c4snnc4C)=NNC3S2)nn1C` (centres undefined) gave an inhibition of growth at 50 µg/mL of 12.8%.

system: Fusarium graminearum; assay: Fungicide activity against Fusarium graminearum assessed as growth inhibition at 50 ug/mL at 24 to 26 degC measured after 2 days; assay type: functional; conditions: 48 h, read-out: GI

`Cc1nnsc1C1=NNC2SC(c3ccc(F)cc3)=NN12` (centres undefined) and `Cc1nnsc1C1=NNC2SC(c3c(Cl)cccc3Cl)=NN12` (centres undefined) are the same in inhibition of growth at 50 µg/mL: 14.3% for the first, 14.3% for the second.

system: Alternaria solani; assay: Fungicide activity against Alternaria solani assessed as growth inhibition at 50 ug/mL at 24 to 26 degC measured after 2 days; assay type: functional; conditions: 48 h, read-out: GI

Going from `Cc1nnsc1C1=NNC2SC(c3ccccc3OC(F)(F)F)=NN12` (centres undefined) to `Cc1nnsc1C1=NNC2SC(c3ccc(F)cc3)=NN12` (centres undefined), the inhibition of growth at 50 µg/mL rises from 4.8% to 26.3%.

First: COc1cccc(C2=NN3C(c4snnc4C)=NNC3S2)c1 (centres undefined)
Second: Cc1nnsc1C1=NNC2SC(c3c(Cl)cccc3Cl)=NN12 (centres undefined)
The inhibition of growth at 50 µg/mL of the first is lower: 23.3% for the first, 23.7% for the second.

`CCc1cc(C2=NN3C(c4snnc4C)=NNC3S2)nn1C` (centres undefined) gave an inhibition of growth at 50 µg/mL of 9.5%.

system: Botrytis cinerea; assay: Fungicide activity against Botryotinia fuckeliana assessed as growth inhibition at 50 ug/mL at 24 to 26 degC measured after 2 days; assay type: functional; conditions: 48 h, read-out: GI

Compared with `Cc1nnsc1C1=NNC2SC(c3ccc(F)cc3)=NN12` (centres undefined), `Cc1nnsc1C1=NNC2SC(c3c(Cl)cccc3Cl)=NN12` (centres undefined) is higher in inhibition of growth at 50 µg/mL: 53.3% for the first, 64.4% for the second.

system: Nicotiana tabacum; assay: Phytotoxicity against Nicotiana tabacum (tobacco) plant at 50 to 500 ug/mL; assay type: organism-based; conditions: in vivo

For `Cc1nnsc1C1=NNC2SC(c3ccccc3OC(F)(F)F)=NN12` (centres undefined), the Activity was “Toxic”.
For `Cc1nnsc1C1=NNC2SC(c3ccc(F)cc3)=NN12` (centres undefined), the Activity was “Toxic”.
`COc1cccc(C2=NN3C(c4snnc4C)=NNC3S2)c1` (centres undefined) was tested, and the Activity was “Toxic”.
`CCc1cc(C2=NN3C(c4snnc4C)=NNC3S2)nn1C` (centres undefined) was tested, and the Activity was “Toxic”.
`Cc1nnsc1C1=NNC2SC(c3c(Cl)cccc3Cl)=NN12` (centres undefined) was tested, and the Activity was “Toxic”.

system: Fusarium oxysporum; assay: Fungicide activity against Fusarium oxysporum assessed as growth inhibition at 50 ug/mL at 24 to 26 degC measured after 2 days; assay type: functional; conditions: 48 h, read-out: GI

First: Cc1nnsc1C1=NNC2SC(c3ccccc3OC(F)(F)F)=NN12 (centres undefined)
Second: Cc1nnsc1C1=NNC2SC(c3ccc(F)cc3)=NN12 (centres undefined)
The inhibition of growth at 50 µg/mL of the first is higher: 86% for the first, 9.3% for the second.

Going from `COc1cccc(C2=NN3C(c4snnc4C)=NNC3S2)c1` (centres undefined) to `Cc1nnsc1C1=NNC2SC(c3c(Cl)cccc3Cl)=NN12` (centres undefined), the inhibition of growth at 50 µg/mL falls from 19.4% to 13.9%.

In the case of `CCc1cc(C2=NN3C(c4snnc4C)=NNC3S2)nn1C` (centres undefined), the inhibition of growth at 50 µg/mL is reported as 47.2%.

system: Mycosphaerella arachidis; assay: Fungicide activity against Mycosphaerella arachidis assessed as growth inhibition at 50 ug/mL at 24 to 26 degC measured after 2 days; assay type: functional; conditions: 48 h, read-out: GI

Compared with `Cc1nnsc1C1=NNC2SC(c3ccccc3OC(F)(F)F)=NN12` (centres undefined), `Cc1nnsc1C1=NNC2SC(c3ccc(F)cc3)=NN12` (centres undefined) is higher in inhibition of growth at 50 µg/mL: 7.7% for the first, 33.1% for the second.

Going from `COc1cccc(C2=NN3C(c4snnc4C)=NNC3S2)c1` (centres undefined) to `Cc1nnsc1C1=NNC2SC(c3c(Cl)cccc3Cl)=NN12` (centres undefined), the inhibition of growth at 50 µg/mL rises from 18.2% to 23.1%.

`CCc1cc(C2=NN3C(c4snnc4C)=NNC3S2)nn1C` (centres undefined) showed an inhibition of growth at 50 µg/mL of 7.7%.

system: Phytophthora infestans; assay: Fungicide activity against Phytophthora infestans assessed as growth inhibition at 50 ug/mL at 24 to 26 degC measured after 2 days; assay type: functional; conditions: 48 h, read-out: GI

Compared with `Cc1nnsc1C1=NNC2SC(c3ccccc3OC(F)(F)F)=NN12` (centres undefined), `Cc1nnsc1C1=NNC2SC(c3ccc(F)cc3)=NN12` (centres undefined) is higher in inhibition of growth at 50 µg/mL: 0% for the first, 15.6% for the second.

First: COc1cccc(C2=NN3C(c4snnc4C)=NNC3S2)c1 (centres undefined)
Second: Cc1nnsc1C1=NNC2SC(c3c(Cl)cccc3Cl)=NN12 (centres undefined)
The inhibition of growth at 50 µg/mL of the first is lower: 17.3% for the first, 20% for the second.

`CCc1cc(C2=NN3C(c4snnc4C)=NNC3S2)nn1C` (centres undefined) was tested, and the inhibition of growth at 50 µg/mL was 4.8%.

system: Cercospora beticola; assay: Fungicide activity against Cercospora beticola assessed as growth inhibition at 50 ug/mL at 24 to 26 degC measured after 2 days; assay type: functional; conditions: 48 h, read-out: GI

Compared with `Cc1nnsc1C1=NNC2SC(c3ccccc3OC(F)(F)F)=NN12` (centres undefined), `Cc1nnsc1C1=NNC2SC(c3ccc(F)cc3)=NN12` (centres undefined) is higher in inhibition of growth at 50 µg/mL: 0% for the first, 7.1% for the second.

First: COc1cccc(C2=NN3C(c4snnc4C)=NNC3S2)c1 (centres undefined)
Second: Cc1nnsc1C1=NNC2SC(c3c(Cl)cccc3Cl)=NN12 (centres undefined)
The inhibition of growth at 50 µg/mL of the first is lower: 14.3% for the first, 28.6% for the second.

`CCc1cc(C2=NN3C(c4snnc4C)=NNC3S2)nn1C` (centres undefined) showed an inhibition of growth at 50 µg/mL of 0%.

system: Puccinia triticina; assay: Fungicide activity against Puccinia triticina assessed as growth inhibition at 50 ug/mL at 24 to 26 degC measured after 2 days; assay type: functional; conditions: 48 h, read-out: GI

First: Cc1nnsc1C1=NNC2SC(c3ccccc3OC(F)(F)F)=NN12 (centres undefined)
Second: COc1cccc(C2=NN3C(c4snnc4C)=NNC3S2)c1 (centres undefined)
The inhibition of growth at 50 µg/mL of the first is lower: 0% for the first, 31.6% for the second.

In the case of `CCc1cc(C2=NN3C(c4snnc4C)=NNC3S2)nn1C` (centres undefined), the inhibition of growth at 50 µg/mL is reported as 10%.

system: Rhizoctonia solani; assay: Fungicide activity against Rhizoctonia solani Kuhn assessed as growth inhibition at 50 ug/mL at 24 to 26 degC measured after 2 days; assay type: functional; conditions: 48 h, read-out: GI

Compared with `Cc1nnsc1C1=NNC2SC(c3ccccc3OC(F)(F)F)=NN12` (centres undefined), `CCc1cc(C2=NN3C(c4snnc4C)=NNC3S2)nn1C` (centres undefined) is higher in inhibition of growth at 50 µg/mL: 5.6% for the first, 19.4% for the second.
